Values after ≈ are worked out from the molar mass of the structure shown.
Columns and labels:
CYP2D6 = CYP2D6 (Homo sapiens, UniProt P10635); assay: Time dependent inhibition of CYP2D6 in human liver microsomes assessed as enzyme remaining activity using cocktail of probe CYP as substrate at 50 uM; assay type: ADME; conditions: probe cocktail of CYP probe substrates, read-out: Activity
In short: (§1)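 Time-dependent CYP inhibition in human liver microsomes, with test compound at 50 µM and a cocktail of probe CYP substrates.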

[1] = AUC (0 to 24 hrs) in CAnN.Cg-Foxnlnu/CrlCrlj mouse plasma at 25 mg/kg, po single dose measured up to 24 hrs by liquid chromatography tandem mass spectrometry; assay type: ADME, organism-based; set-up: route oral, dose 25 mg/kg, time <=24
Homo sapiens = organism: Homo sapiens; assay: Ratio of IC50 for Mer (unknown origin) to IC50 for Axl (unknown origin)
CYP3A = assay: Time dependent inhibition of CYP3A in human liver microsomes assessed as enzyme remaining activity using cocktail of probe CYP as substrate at 50 uM; assay type: ADME; conditions: probe cocktail of CYP probe substrates, read-out: Activity; in short: as §1
[2] = AUC (0 to 24 hrs) in CAnN.Cg-Foxnlnu/CrlCrlj mouse plasma at 50 mg/kg, po single dose measured up to 24 hrs by liquid chromatography tandem mass spectrometry; assay type: ADME, organism-based; set-up: route oral, dose 50 mg/kg, time <=24
[3] = Tmax in CAnN.Cg-Foxnlnu/CrlCrlj mouse plasma at 50 mg/kg, po single dose measured up to 24 hrs by liquid chromatography tandem mass spectrometry; assay type: ADME, organism-based
[4] = Solubility in PBS; assay type: physicochemical
In short: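 Solubility measured in Dulbecco's phosphate-buffered saline.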

[5] = Tmax in CAnN.Cg-Foxnlnu/CrlCrlj mouse plasma at 100 mg/kg, po single dose measured up to 24 hrs by liquid chromatography tandem mass spectrometry; assay type: ADME, organism-based
[6] = AUC (0 to 24 hrs) in CAnN.Cg-Foxnlnu/CrlCrlj mouse plasma at 100 mg/kg, po single dose measured up to 24 hrs by liquid chromatography tandem mass spectrometry; assay type: ADME, organism-based; set-up: route oral, dose 100 mg/kg, time <=24

Sequence of CYP2D6 (P10635 whole entry): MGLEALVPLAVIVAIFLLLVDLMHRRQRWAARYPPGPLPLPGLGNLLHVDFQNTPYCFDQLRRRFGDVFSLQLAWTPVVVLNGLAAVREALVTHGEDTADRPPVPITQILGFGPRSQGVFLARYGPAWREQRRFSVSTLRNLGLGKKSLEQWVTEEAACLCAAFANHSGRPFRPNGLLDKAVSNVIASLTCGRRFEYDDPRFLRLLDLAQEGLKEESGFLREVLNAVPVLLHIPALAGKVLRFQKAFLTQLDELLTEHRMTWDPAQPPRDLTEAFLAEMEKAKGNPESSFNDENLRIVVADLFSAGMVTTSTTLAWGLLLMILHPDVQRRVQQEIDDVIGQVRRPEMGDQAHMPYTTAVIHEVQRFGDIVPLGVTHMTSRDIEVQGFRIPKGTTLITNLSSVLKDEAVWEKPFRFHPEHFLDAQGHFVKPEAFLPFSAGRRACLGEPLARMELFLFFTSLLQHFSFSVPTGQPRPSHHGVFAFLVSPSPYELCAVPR

Compound Cc1ccc(-n2c(=O)c(C(=O)Nc3ccc(Oc4ncnc5c4CCN(CC4CCN(C)CC4)C5)c(F)c3)cn(C3CCCC3)c2=O)nc1 has an activity at 50 µM (CYP2D6) of 83%, an AUC(0-t) [1] of 22900 ng·h/mL and a Ratio IC50 (Homo sapiens) of 37. It also gave an activity at 50 µM (CYP3A) of 51%, an AUC(0-t) [2] of 56700 ng·h/mL and a Tmax [3] of 1 h. The solubility [4] was 83 µM (≈ 55.5 µg/mL), the Tmax [5] was 1 h and the AUC(0-t) [6] was 110 µg·h/mL.
